In brackets after ≈: the same amount, converted by molar mass. Activity calls are given as the source filed them. The calls are words filed in the database; no cut-off is given here.

Experiment [1] relates to Mus musculus. Kind of experiment: Effect on the survival rate of mouse infected with herpes genitalis (HSV-2) administered intravaginally at 2% dosage twice in a day. The class given is functional. The procedure, abridged:
(§1)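 HSV-2 mouse genital model, infected intravaginally. Drug prepared in water + 1% gum tragacanth and given intravaginally b.i.d. via saturated cotton tampons, starting 4 h postinfection. Tampons were re-dosed with 0.02 mL 6 h after insertion and replaced daily. Test ended at day 14, with survivors assigned survival time >14 days. Read-out: % survival and average survival time.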

Experiment [2] concerns Mus musculus. Kind of experiment: Effect on the survival rate of mouse infected with herpes genitalis (HSV-2) administered intravaginally at 5% dosage twice in a day. The format is functional. The procedure, abridged: as §1
Experiment [3] relates to Mus musculus. The experiment in a line: Effect on the survival rate of mice infected with HSV-1 administered intravaginally at 1.25% dosage twice in a day. The format is functional. The method in brief:
(§2)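 Mice infected intravaginally with a tampon (dental pellet) saturated with HSV suspension. Aqueous drug solution given intravaginally b.i.d. on cotton tampons, starting 4 h postinfection. Each tampon stayed in 24 h, was re-moistened with 0.02 mL drug 6 h after insertion, and was replaced daily. Deaths were recorded daily to 14 days. Read-out: % survival and average survival time, with survivors scored >14 days.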

Experiment [4] relates to Mus musculus. Kind of experiment: Effect on the survival rate of mice infected with HSV-1 administered intravaginally at 2.5% dosage twice in a day. The class given is functional. The method in brief:
as §2

For experiment [5], the species on record is Mus musculus. Kind of experiment: Number of mice recovered from virus infected with Herpes simplex virus type-2 at 1.25% dosage twice in 2 nd day out of 10 mice sampled. The class given is functional. The procedure, abridged:
(§3)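 Mice were infected intravaginally with HSV-2 Curtis strain. Starting 4 h postinfection, they were treated intravaginally with cotton tampons saturated with 10, 5, 2.5 or 1.25% drug solution, replaced daily, plus 0.02 mL added 6 h later. Vaginal washings with 1.5 mL M-199 were taken each morning on days 1–7, frozen at −70 °C and assayed in BSC-1 cells. Read-out: mice with recoverable virus/mice sampled.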

For experiment [6], the species on record is Mus musculus. The experiment in a line: Number of mice recovered from virus infected with Herpes simplex virus type-2 at 1.25% dosage twice in 3 rd day out of 10 mice sampled. The class given is functional. The method in brief: as §3
The species entered for experiment [7] is Mus musculus. Kind of experiment: Number of mice recovered from virus infected with Herpes simplex virus type-2 at 1.25% dosage twice in 4 th day out of 10 mice sampled. The class given is functional. The procedure, abridged: as §3
Experiment [8] is filed under the species Mus musculus. Kind of experiment: Number of mice recovered from virus infected with Herpes simplex virus type-2 at 10% dosage twice in 3 rd day out of 10 mice sampled. The format is functional. The method in brief:
as §3

For experiment [9], the species on record is Mus musculus. Kind of experiment: Number of mice recovered from virus infected with Herpes simplex virus type-2 at 10% dosage twice in 4 th day out of 10 mice sampled. The class given is functional. The method in brief: as §3
The species entered for experiment [10] is Mus musculus. Kind of experiment: Number of mice recovered from virus infected with Herpes simplex virus type-2 at 1.25% dosage twice in 7 th day out of 10 mice sampled. The format is functional. The method in brief: as §3
The species entered for experiment [11] is Mus musculus. The experiment in a line: Number of mice recovered from virus infected with Herpes simplex virus type-2 at 10% dosage twice in 1st day out of 10 mice sampled. The class given is functional. The procedure, abridged: as §3
The species named for experiment [12] is Mus musculus. Kind of experiment: Number of mice recovered from virus infected with Herpes simplex virus type-2 at 10% dosage twice in 2 nd day out of 10 mice sampled. The class given is functional. The procedure, abridged: as §3
Experiment [13] is filed under the species Mus musculus. The experiment in a line: Number of mice recovered from virus infected with Herpes simplex virus type-2 at 10% dosage twice in 6 th day out of 10 mice sampled. The format is functional. The procedure, abridged: as §3
Experiment [14] is filed under the species Mus musculus. Kind of experiment: Number of mice recovered from virus infected with Herpes simplex virus type-2 at 10% dosage twice in 7 th day out of 10 mice sampled. The class given is functional. The method in brief:
as §3

The species entered for experiment [15] is Mus musculus. Kind of experiment: Number of mice recovered from virus infected with Herpes simplex virus type-2 at 2.5% dosage twice in 1st day out of 10 mice sampled. The class given is functional. The method in brief:
as §3

The species entered for experiment [16] is Mus musculus. The experiment in a line: Number of mice recovered from virus infected with Herpes simplex virus type-2 at 2.5% dosage twice in 2 nd day out of 10 mice sampled. The class given is functional. The procedure, abridged: as §3
The species named for experiment [17] is Mus musculus. Kind of experiment: Number of mice recovered from virus infected with Herpes simplex virus type-2 at 2.5% dosage twice in 3 rd day out of 10 mice sampled. The format is functional. The method in brief: as §3
The species named for experiment [18] is Mus musculus. The experiment in a line: Number of mice recovered from virus infected with Herpes simplex virus type-2 at 2.5% dosage twice in 4 th day out of 10 mice sampled. The class given is functional. The procedure, abridged:
as §3

For experiment [19], the species on record is Mus musculus. The experiment in a line: Number of mice recovered from virus infected with Herpes simplex virus type-2 at 2.5% dosage twice in 6 th day out of 10 mice sampled. The format is functional. The method in brief: as §3
For experiment [20], the species on record is Mus musculus. The experiment in a line: Number of mice recovered from virus infected with Herpes simplex virus type-2 at 2.5% dosage twice in 7 th day out of 8 mice sampled. The class given is functional. The procedure, abridged: as §3
The species entered for experiment [21] is Mus musculus. Kind of experiment: Number of mice recovered from virus infected with Herpes simplex virus type-2 at 5% dosage twice in 1 st day out of 10 mice sampled. The class given is functional. The method in brief:
as §3

The species entered for experiment [22] is Mus musculus. Kind of experiment: Number of mice recovered from virus infected with Herpes simplex virus type-2 at 5% dosage twice in 2 nd day out of 10 mice sampled. The format is functional. The method in brief:
as §3

For experiment [23], the species on record is Mus musculus. The experiment in a line: Number of mice recovered from virus infected with Herpes simplex virus type-2 at 5% dosage twice in 3 rd day out of 10 mice sampled. The format is functional. The method in brief: as §3
The species entered for experiment [24] is Mus musculus. The experiment in a line: Number of mice recovered from virus infected with Herpes simplex virus type-2 at 5% dosage twice in 4 th day out of 10 mice sampled. The class given is functional. The method in brief: as §3
For experiment [25], the species on record is Mus musculus. The experiment in a line: Number of mice recovered from virus infected with Herpes simplex virus type-2 at 5% dosage twice in 6 th day out of 8 mice sampled. The class given is functional. The method in brief: as §3
For experiment [26], the species on record is Mus musculus. Kind of experiment: Number of mice recovered from virus infected with Herpes simplex virus type-2 at 5% dosage twice in 7 th day out of 8 mice sampled. The format is functional. The procedure, abridged: as §3
The species entered for experiment [27] is Mus musculus. The experiment in a line: Number of mice recovered from virus infected with Herpes simplex virus type-2 at 1.25% dosage twice in 1st day out of 10 mice sampled. The format is functional. The procedure, abridged:
as §3

The subject of experiment [28] is Mus musculus. Kind of experiment: Effect on the survival rate of mouse infected with herpes genitalis (HSV-2) administered intravaginally at 5% twice in a day. The format is functional.
The subject of experiment [29] is Mus musculus. The experiment in a line: Effect on the survival rate of mice iinfected with HSV-1 administered intravaginally at 2.5% dosage twice in a day. The class given is functional. The procedure, abridged: as §2
The subject of experiment [30] is Mus musculus. The experiment in a line: Effect on the survival rate of mice infected with HSV-1 administered intravaginally at 10% dosage twice in a day. The class given is functional. The method in brief:
as §2

Experiment [31] has as its system Mus musculus. The experiment in a line: Effect on the survival rate of mice infected with HSV-1 administered intravaginally at 5% dosage twice in a day. The format is functional. The method in brief:
as §2

The test system of experiment [32] is Mus musculus. The experiment in a line: Effect on the survival rate of mice infected with HSV-2 administered intravaginally at 1.25% dosage twice in a day. The class given is functional. The procedure, abridged: as §2
In experiment [33] the test system is Mus musculus. The experiment in a line: Effect on the survival rate of mice infected with HSV-2 administered intravaginally at 10% dosage twice in a day. The format is functional. The method in brief: as §2
Experiment [34] relates to Mus musculus. The experiment in a line: Effect on the survival rate of mice infected with HSV-2 administered intravaginally at 2.5% dosage twice in a day. The class given is functional. The method in brief:
as §2

For experiment [35], the system named is Mus musculus. The experiment in a line: Effect on the survival rate of mice infected with HSV-2 administered intravaginally at 5% dosage twice in a day. The format is functional. The procedure, abridged: as §2
For experiment [36], the system named is Mus musculus. The experiment in a line: Effect on the survival rate of mice iinfected with HSV-1 administered intravaginally at 1.25% dosage twice in a day. The class given is functional. The procedure, abridged:
as §2

Experiment [37] has as its system Human alphaherpesvirus 2. The experiment in a line: Tested in vitro for minimum inhibitory activity against Herpes simplex virus type -2 (HSV-2). The format is functional.
In experiment [38] the test system is Human alphaherpesvirus 2. Kind of experiment: Tested in vitro for minimum inhibitory activity against Herpes simplex virus type -2 (HSV-2); Inactive. The class given is functional, organism-based.
The species entered for experiment [39] is Mus musculus. The experiment in a line: Effect on the survival rate of mice infected intravaginally with Herpes simplex virus type -2 (HSV-2) at 10% dosage twice in a day. The format is functional. The method in brief: as §2
The species entered for experiment [40] is Mus musculus. The experiment in a line: Effect on the survival rate of mice infected intravaginally with Herpes simplex virus type -2 (HSV-2) at 5% dosage twice in a day. The format is functional. The procedure, abridged: as §2

In [1], `O=c1[nH]c(=O)n([C@H]2C[C@H](O)[C@@H](CO)O2)cc1I` [IDOXURIDINE] gave an Average survival of over 11 days and a Survival of 40%. Besides, in experiment [2], the Average survival was over 9 days and the Survival is 10%.
Turning to `CCc1n[nH]c(CC)c1CCCCCCOc1ccc(OC)cc1Cl.CS(=O)(=O)O`, the Average survival in [3] was over 10 days; in [4], over 11 days; in [30] it was over 13 days; in [31], over 12 days; in [32] it was over 10 days; in experiment [33] it was over 13 days. For the same molecule, the Average survival in experiment [34] is over 12 days; in [35], over 13 days; in experiment [1] it was over 11 days; in experiment [2], over 13 days. Also, the “No. of mice receovered” value in experiment [5] came to 1; in experiment [6] it was 0; in experiment [7] it was 0; in [8], 0; in [9] it was 0; in experiment [10], 0. For the same molecule, the “No. of mice receovered” value in experiment [11] is reported as 0; in [12], 0; in experiment [13], 0; in experiment [14], 0; in experiment [15], 0; in [16] it was 1. Also, the “No. of mice receovered” value in experiment [17] was 0; in experiment [18], 0; in experiment [19], 0; in [20], 0; in [21] it was 1; in experiment [22] it was 0. Further, the “No. of mice receovered” value in [23], in [24], in [25], in experiment [26] and in [27] was 0 throughout. Besides, the Survival in [28] was 80%; in [29] it was 40%; in [30] it was 70%; in [31], 60%; in experiment [32] it was 40%; in experiment [33] it was 90%. The Survival stood at 70% in experiment [34], 90% in [35], 60% in experiment [1] and 30% in experiment [36].
`CCc1n[nH]c(CC)c1CCCCCCCOc1ccc(OC)cc1Cl` had an MIC in experiment [37] of 6 µg/mL (≈ 15.8 µM).
Regarding `Nc1ncnc2c1ncn2[C@@H]1O[C@H](CO)[C@@H](O)[C@@H]1O` [VIDARABINE], the figures for the Average survival in experiment [1] and in [2] were over 9 days and over 13 days, respectively. Moreover, the Survival in experiment [1] was found to be 10%; in experiment [2], 60%.
On to `COc1ccc(OCCCCCCc2c(C)nn(C)c2C)c(Cl)c1`, for which the MIC in [37] worked out at 0.7 µg/mL (≈ 1.99 µM).
Still for that read-out and setting: in the case of `CCc1nn(CCN(C)C)c(CC)c1CCCCCCOc1ccc(OC)cc1Cl` it was 6 µg/mL (≈ 13.8 µM).
On to `CCc1n[nH]c(CC)c1CCCCCCOc1ccc([N+](=O)[O-])cc1Cl`, for which the MIC result in [38] was “inactive”.
Take `COc1ccc(OCCCCCCCc2c(C)nn(C)c2C)c(Cl)c1`: the MIC in experiment [37] stood at 0.7 µg/mL (≈ 1.92 µM). In addition, the Average survival was over 10 days in experiment [39] and over 7 days in experiment [40]. Moreover, the Survival in [39] is reported as 30%; in experiment [40], 10%.
Turning to `CCc1n[nH]c(CC)c1CCCCCCOc1ccc(Br)cc1`, the MIC entry in experiment [38] was “inactive”.
